Experimental findings from ChEMBL document CHEMBL4330063, “New naphthopyran analogues of LY290181 as potential tumor vascular-disrupting agents” (Eur J Med Chem, 2019) are described below.

Activity calls are given as the source filed them. The calls are words filed in the database; no cut-off is given here.

Data set [1] can be described thus: Antiproliferative activity against human MCF7/Topo cells after 72 hrs by MTT assay. It is filed as functional, cell-based. The procedure, abridged: (§1)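 MTT read-out after 72 h of continuous exposure. Viability is expressed as percentage of viable cells relative to untreated controls. IC50 comes from dose-response curves. Values are means±SD of four independent experiments (two for some entries). DMSO was below 1%, with vehicle controls at equal DMSO. Precipitation was excluded spectrometrically and microscopically.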

A further data set deals with HCT-116. Briefly: Antiproliferative activity against human HCT116 cells after 72 hrs by MTT assay. It is filed as functional, cell-based. The settings on record: HCT-116, 72 h. The procedure, abridged:
as §1
(In general: Tetrazolium dyes change colour on reduction, which living cells bring about.)

In the next data set the test system is PANC-1. Briefly: Antiproliferative activity against human PANC1 cells after 72 hrs by MTT assay. It is filed as functional, cell-based. The settings on record: PANC-1, 72 h. Summed up:
as §1

The subject of a further data set is DLD-1. As to the kind of experiment: Antiproliferative activity against human DLD1 cells after 72 hrs by MTT assay. It is filed as functional, cell-based. The settings on record: DLD-1, 72 h. Summed up: as §1
A short description of data set [2]: Solubility in tween80/ethanol (1:1) solution. It is filed as physicochemical.
In a further data set the test system is 518A2. As to the kind of experiment: Antiproliferative activity against human 518A2 cells after 72 hrs by MTT assay. It is filed as functional, cell-based. Summed up:
as §1

The nature of data set [3]: Antiproliferative activity against human KB-V1/Vbl cells after 72 hrs by MTT assay. The format is functional, cell-based. The procedure, abridged:
as §1

The next data set deals with EA.hy 926. Briefly: Antiproliferative activity against human EAhy926 cells after 72 hrs by MTT assay. It is filed as functional, cell-based. Conditions: EA.hy 926, 72 h. The procedure, abridged: as §1
The test system of a further data set is A2780. As to the kind of experiment: Antiproliferative activity against human A2780 cells after 72 hrs by SRB assay. It is filed as functional, cell-based. The settings on record: A2780, 72 h. Summed up: (§2)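 Ovarian A2780 and cisplatin-resistant A2780cis cells were exposed for 72 h and stained with SRB. IC50 comes from dose-response curves, as means±SD of three independent experiments. Final DMSO was below 1%, with matched vehicle controls.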
On the technique in general: Sulforhodamine B stains cellular protein and so reports cell mass.

The subject of a further data set is HT-29. As to the kind of experiment: Antiproliferative activity against human HT-29 cells after 72 hrs by MTT assay. The format is functional, cell-based. The settings on record: HT-29, 72 h. Summed up:
as §1

Data set [4] in a line: Antiproliferative activity against human A2780cis cells after 72 hrs by SRB assay. It is filed as functional, cell-based. The procedure, abridged: as §2
Data set [5] has as its system Chorioallantoic membrane. Briefly: Antiangiogenic activity in Leghorn chicken embryo chorioallantoic membrane assessed as disruption of bigger blood vessels at 2.5 nmol after 6 hrs by light microscopic analysis. The format is functional, tissue-based. The settings on record: Gallus gallus. The procedure, abridged: (§3)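 Fertilized chicken eggs, CAM assay. Compound was applied topically into a small silicon foil ring placed on the CAM. The membrane and its extraembryonal blood vessels were monitored over 24 h, with observations at 6 h and 24 h post application.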

The test system of data set [6] is Chorioallantoic membrane. Briefly: Antiangiogenic activity in Leghorn chicken embryo chorioallantoic membrane assessed as reduction in blood vessel area at 2.5 nmol after 6 hrs by light microscopic analysis relative to control. It is filed as functional, tissue-based. The settings on record: Gallus gallus. The procedure, abridged:
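The CAM assay was run with topical application into a silicon foil ring atop the CAM of fertilized chicken eggs. Area covered by blood vessels was quantified by fractal analysis relative to control.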

Data set [7] relates to Chorioallantoic membrane. As to the kind of experiment: Antiangiogenic activity in Leghorn chicken embryo chorioallantoic membrane assessed as effect on blood vessel length at 2.5 nmol after 6 hrs by light microscopic analysis. Conditions: Gallus gallus. It is filed as functional, tissue-based. The procedure, abridged:
as §3

The subject of data set [8] is Chorioallantoic membrane. Briefly: Antiangiogenic activity in Leghorn chicken embryo chorioallantoic membrane assessed as induction of hemorrhages at 2.5 nmol after 24 hrs by light microscopic analysis. It is filed as functional, tissue-based. The settings on record: Gallus gallus. The procedure, abridged:
as §3

Data set [9] concerns Chorioallantoic membrane. As to the kind of experiment: Antiangiogenic activity in Leghorn chicken embryo chorioallantoic membrane assessed as induction of corrosion at 2.5 nmol after 24 hrs by light microscopic analysis. The format is functional, tissue-based. Conditions: Gallus gallus. The procedure, abridged:
as §3

What is called IC50 is the concentration needed to halve the response being measured. The low end stands for greater potency in that assay, the high end for weaker potency in that assay. Regarding `COc1c(I)cc(C2C(C#N)=C(N)Oc3c2ccc2ccccc32)cc1I` (configuration not stated), the IC50 in data set [1] is 22.8 nM; with HCT-116, 29.5 nM; in the data set with PANC-1 it was 13.1 nM; with DLD-1, 15 nM; with 518A2 (518A2, 72 h) it was 37.1 nM; in data set [3] it was 16.5 nM. Further, the IC50 with EA.hy 926 is 17.9 nM; with A2780, 16.4 nM; in the data set on HT-29, 45.2 nM; in data set [4] it was 18.2 nM. In [2], the solubility result is recorded as “Insoluble”. In addition, in the data set on 518A2, the Activity result was “Dose-dependent effect”.

Take `COc1ccc(/C=C\c2cc(OC)c(OC)c(OC)c2)cc1O`: the outcome in the data set with Chorioallantoic membrane [5], with Chorioallantoic membrane [6], in the data set with Chorioallantoic membrane [7], with Chorioallantoic membrane [8] and with Chorioallantoic membrane [9] was Active.
